STAT3 act-1: activators of IL-6 induced STAT3 signaling; U3A cells, IL-6 STAT3-luciferase reporter, luminescence; 100% = signal with IL-6 EC80 alone; activation (% of control), % at 5.6 µM; actives 0.91% (n = 190,000); AID 871;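 active means activation above the screen-wide mean of compound activation plus 3 SD, cut at about 130% in these data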;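 further: 0% = background luminescence of wells with medium and substrate only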
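Material: STAT3-luciferase reporter U3A cells; Probe or stimulus: IL-6 (33 ng/mL); Incubation: compound pre-incubation 1 h before IL-6, then 6 h stimulation at 37 °C; Technique: luminescence from STAT3-driven luciferase reporter; Evaluation: % activation versus median of IL-6-stimulated wells; Controls: IL-6-only high control.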
STAT1 act-1: STAT1 signaling activation. NIH 3T3 STAT1-luciferase reporter, IFN-gamma, luminescence; 100% = IFN-gamma alone, no compound. activation (% of control), % at 5.5 µM. actives 2.6% (n = 200,000);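 active means activation above the screen-wide mean activation plus 3 SD, cut at about 130% in these data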;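 further: raw ratio to IFN-gamma control signal so 100% means no change and 0% no light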
Pf gametocyte: kills late stage P. falciparum gametocytes; P. falciparum stage V gametocytes, ATP luminescence, 24 h; inhibition, % at 10.9 µM; actives 0.065% (n = 150,000); AID 743093;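 active means inhibition above the mean plus 3 SD of compounds within the control limits, set per campaign, cut at about 38% in these data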;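 further: 0% = DMSO wells and 100% = medium only without gametocytes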
APP 5'UTR act: activates APP 5'UTR luciferase reporter; SH-SY5Y APP 5'UTR luciferase reporter, luminescence; zero percent = DMSO vehicle wells; activation, % at 2 µM; actives 1% (n = 190,000); AID 1276;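 active means activation above a set limit, based on mean plus 3 SD of controls, cut at about 140% in these data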
STAT1 blocker: reduces IFN-gamma driven STAT1 reporter signal | NIH 3T3 STAT1-luciferase reporter, luminescence | AID 920 | inhibition, % at 5.5 µM | actives 0.35% (n = 200,000);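 active means inhibition above a set limit, the mean inhibition across all tested compounds plus 3 SD, cut at about 34% in these data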;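 further: 0% = IFN-gamma with DMSO and 100% = IFN-gamma with 300 µM nifuroxazide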
NF-kB expr up: raises NF-kB expression in human neuronal cells | actives 1.6% (n = 190,000) | fold change at 12.5 µM | NF-kB reporter expression; active compounds read high; in the data active means fold change above about 3.3
STAT3 act-2: confirmation of STAT3 signaling activators; actives 64% (n = 1,200); potentiation (% of control), % at 5.7 µM; U3A STAT3-luciferase reporter, IL-6 potentiation, luminescence; U3A cells lack STAT1; 100 means same as IL-6 alone; shares compounds with STAT3 act-1;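 active means percent activation of the STAT3 luciferase reporter above a set limit taken from the earlier primary screen, cut at about 130% in these data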;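 further: 0% = background signal of medium plus substrate and 100% = median of IL-6 with DMSO wells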
NFkB act 2: NF-kappaB activation in STAT3 activator counter-screen; human cells, NF-kappaB reporter activation; activation (% of control), % at 5.7 µM; AID 1309; shares compounds with STAT3 act-1; actives 11% (n = 1,200); in the data active means activation above about 120%;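 further: reporter induced by TNF-alpha stimulation; 100% = median of stimulated DMSO wells and 0% = no signal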
STAT1 act-2: STAT1 activation in STAT3 activator counter-screen; shares compounds with STAT3 act-1; AID 1318; actives 13% (n = 1,200); NIH 3T3 STAT1-luciferase reporter, IFN-gamma, luminescence; activation (% of control), % at 5.7 µM;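 active means activation above the solvent-only control well mean plus 3 SD, set per screening run, cut at about 120% in these data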;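 further: 100% = IFN-gamma with DMSO median signal so 100% means no change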
The depositor's hits bear a star; x = no result shown. Compounds with a hit are over-represented: about 3.9% of the library has one in this group of screens.

SMILES	STAT3 act-1	STAT1 act-1	Pf gametocyte	APP 5'UTR act	STAT1 blocker	NF-kB expr up	STAT3 act-2	NFkB act 2	STAT1 act-2
O=S(=O)(Nc1nc2ccccc2s1)c1cnc(Cl)c(Br)c1	x	x	13.6	x	x	x	x	x	x
CCOC(=O)C1(Cc2ccc(OC)cc2)CCN(C(=O)CN2CCCCC2=O)CC1	99.2	106.2	9.2	-11.1	-8.5	1.27	x	x	x
COc1cc2c(cc1CN1CCN(C(=O)c3cc(OC)c(OC)c(OC)c3)CC1)OCO2	x	x	5.7	x	x	x	x	x	x
CCCCOCCCNS(=O)(=O)c1ccccc1	106.3	106.7	7.0	-4.3	-7.4	1.25	x	x	x
[N-]=[N+]=NC[C@H](Cc1ccccc1)N1CC[C@@H](NC(=O)OCc2ccccc2)CCC1=O	x	x	21.4	x	x	x	x	x	x
C=CCn1c(SCC#N)nc2ccccc2c1=O	136.2*	105.6	x	7.5	-6.2	0.98	121.9	99.5	103.7
COc1ccc(N(C=O)C(C(=O)Nc2c(C)cccc2C)c2ccccc2)cc1 (stereo not given)	x	x	-18.8	x	x	x	x	x	x
CC(C)(C)C(=O)NC1(C(F)(F)F)NC(=O)N(c2ccc(F)cc2)C1=O (stereo not given)	99.6	93.4	-2.2	10.2	7.2	1.11	x	x	x
CNC(=O)CCCCC(=O)N/N=C/c1ccc(Cl)cc1Cl	x	x	-37.5	x	x	x	x	x	x
O=C(CC(Nc1cccc(Cl)c1Cl)C(=O)O)c1ccccc1 (stereo not given)	140.1*	103.3	-20.6	-14.3	-5.1	0.97	148.6*	106.6	115.2
COc1ccc(/C=C/C(=O)c2ccc[nH]2)cc1OC	120.9	129.9*	20.6	52.5	-32.3	2.59	x	x	x
CC1=Nc2cc(C(=O)NCc3ccco3)ccc2Sc2ccc(C)cc21	133.8*	95.0	x	-96.2	5.6	3.48*	x	x	x
O=C(c1ccco1)[C@@H]1[C@@H]2C(=O)N(c3ccc(Br)cc3)C(=O)[C@@H]2C2c3ccccc3C=CN21 (stereo not given in full)	141.5*	102.6	x	1.8	-2.9	x	124.8	106.5	105.8
COc1cccc(/C=N/n2c(-c3ccco3)nc3ccccc3c2=O)c1OC	75.5	102.0	-32.6	6.5	-2.2	0.94	x	x	x
Cc1ccc2oc(-c3cccc(NC(=S)NC(=O)/C=C/c4ccco4)c3)nc2c1	138.5*	110.3	3.7	15.6	-11.5	0.49	129.9	109.3	122.6*
O=C(N/N=C/c1cn(-c2ccccc2)nc1-c1cc2ccccc2o1)c1cccnc1	158.6*	123.0	x	147.8*	-25.8	1.28	179.0*	138.4*	204.2*
O=C(Nc1ccncc1)C1COc2ccccc2O1 (stereo not given)	90.2	96.3	-5.6	-6.3	4.0	1.03	x	x	x
Cc1ccnc(NC(=O)CCC(=O)N(CC(=O)NCc2ccccc2)c2ccc3c(c2)OCO3)c1	149.0*	97.2	x	-0.6	3.0	1.25	143.8*	114.4	98.4
Cn1c2ccccc2c(=O)c2c(=O)n(Cc3ccccc3)c(-c3ccc(F)cc3)nc21	x	x	17.8	x	x	x	x	x	x
Cc1cccc(C)c1NC(=O)CCn1cnc2ccccc2c1=O	104.1	97.8	-11.2	-1.6	-0.6	1.08	x	x	x
Cc1ccc(CC2S/C(=C(/C#N)C(=O)NCc3ccco3)N(c3ccccc3)C2=O)cc1 (stereo not given)	96.5	99.6	x	3.7	0.4	1.02	x	x	x
Cc1nn(CC2CC2)c(=O)n1-c1ccccc1F	99.9	96.2	1.5	7.3	3.7	1.17	x	x	x
COc1ccc2[nH]c(-c3ccc(C)cc3)cc(=O)c2c1	64.6	124.2	x	109.1	-26.6	4.18*	x	x	x
O=S(=O)(N/N=C/c1cn(Cc2ccccc2)c2ccccc12)c1ccccc1	101.8	105.5	1.6	-12.0	-6.1	1.22	x	x	x

Source: PubChem BioAssay
